Measured values: ChEMBL document CHEMBL4052615, “Discovery of 4-amino-3-arylsulfoquinolines, a novel non-acetylenic chemotype of metabotropic glutamate 5 (mGlu5) receptor negative allosteric modulators” (Eur J Med Chem, 2017)

These molecules were tested against Metabotropic glutamate receptor 5 (Homo sapiens, UniProt P41594) (assay: Displacement of [3H]M-MPEP from mGluR5 (unknown origin) at 1 uM measured after 60 mins relative to control).
Sequence of Metabotropic glutamate receptor 5 (P41594 21-1212 limits assumed): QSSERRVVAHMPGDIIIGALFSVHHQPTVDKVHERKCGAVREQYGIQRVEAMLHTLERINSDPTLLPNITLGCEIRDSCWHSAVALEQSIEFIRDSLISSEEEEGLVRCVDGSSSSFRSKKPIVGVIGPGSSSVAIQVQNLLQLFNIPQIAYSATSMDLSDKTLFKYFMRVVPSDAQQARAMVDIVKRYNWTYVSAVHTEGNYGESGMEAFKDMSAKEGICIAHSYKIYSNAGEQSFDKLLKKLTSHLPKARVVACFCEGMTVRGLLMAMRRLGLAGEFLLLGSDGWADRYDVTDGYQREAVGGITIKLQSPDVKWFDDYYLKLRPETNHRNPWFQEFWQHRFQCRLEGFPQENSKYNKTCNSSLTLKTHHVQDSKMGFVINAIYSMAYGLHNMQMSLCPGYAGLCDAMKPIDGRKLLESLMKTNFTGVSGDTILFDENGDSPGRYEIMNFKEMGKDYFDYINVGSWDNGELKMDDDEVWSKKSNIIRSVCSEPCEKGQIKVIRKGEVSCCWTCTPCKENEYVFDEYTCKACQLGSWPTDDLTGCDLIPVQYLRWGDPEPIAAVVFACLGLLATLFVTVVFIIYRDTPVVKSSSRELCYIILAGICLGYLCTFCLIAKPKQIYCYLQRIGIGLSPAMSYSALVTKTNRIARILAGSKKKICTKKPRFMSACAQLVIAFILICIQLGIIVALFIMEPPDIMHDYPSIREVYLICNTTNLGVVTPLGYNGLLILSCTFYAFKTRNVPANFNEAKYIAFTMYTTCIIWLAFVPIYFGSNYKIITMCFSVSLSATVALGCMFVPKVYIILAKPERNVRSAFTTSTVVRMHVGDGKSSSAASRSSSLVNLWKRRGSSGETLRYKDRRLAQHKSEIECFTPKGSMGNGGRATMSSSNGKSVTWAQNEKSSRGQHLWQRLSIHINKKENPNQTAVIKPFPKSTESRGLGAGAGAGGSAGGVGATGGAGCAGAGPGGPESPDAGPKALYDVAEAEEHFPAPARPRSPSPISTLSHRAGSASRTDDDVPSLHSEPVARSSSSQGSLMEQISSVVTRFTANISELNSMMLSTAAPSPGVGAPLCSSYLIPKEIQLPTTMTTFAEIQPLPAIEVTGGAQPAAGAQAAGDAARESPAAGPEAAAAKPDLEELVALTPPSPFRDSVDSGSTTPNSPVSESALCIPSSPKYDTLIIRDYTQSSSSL
Summary of the method: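 Rat cerebrocortical membranes or membranes from A18 cells expressing human mGlu5a, incubated with [³H]M-MPEP and test compound at 1 µM in 50 mM Tris pH 7.6 with 2 mM MgCl₂ and 2 mM CaCl₂, 60 min at 25°C. Non-specific binding was taken with […]. Result is % displacement, run in duplicate or triplicate.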
In the case of `Cc1ccc(S(=O)(=O)c2cnc3ccc(Cl)cc3c2N2CCOCC2)cc1C`, the inhibition is reported as 90%. Molecule `Cc1ccc(S(=O)(=O)c2cnc3ccc(Cl)cc3c2N2CCOCC2)cc1F` has an inhibition of 23%. Work on `CC1CCN(c2c(S(=O)(=O)c3ccc(C#N)cc3)cnc3c(F)cccc23)CC1` yielded an inhibition of 86%. In the case of `N#Cc1cccc(S(=O)(=O)c2cnc3ccc(F)cc3c2N2CCOCC2)c1`, the inhibition is reported as 25%. In the case of `Cc1ccc(S(=O)(=O)c2cnc3ccc(F)cc3c2N2CCOCC2)cc1F`, the inhibition is reported as 28%. `Cc1cc(C)cc(S(=O)(=O)c2cnc3cc(F)ccc3c2N2CCC(C)CC2)c1` gave an inhibition of 80%. Molecule `COc1ccc(S(=O)(=O)c2cnc3ccc(C)cc3c2N2CCOCC2)cc1` has an inhibition of 26%. `O=S(=O)(c1ccccc1)c1cnc2cc(F)ccc2c1N1CCOCC1` gave an inhibition of 4%. Work on `O=S(=O)(c1cccc(F)c1)c1cnc2cc(Cl)ccc2c1N1CCC(CO)CC1` yielded an inhibition of 71%. `Cc1ccc(S(=O)(=O)c2cnc3cc(F)ccc3c2N2CCOCC2)cc1C` was tested, and the inhibition was 74%. With `O=S(=O)(c1cccc(Cl)c1)c1cnc2ccc(Cl)cc2c1N1CCOCC1` the inhibition was 24%. In the case of `CC1CCN(c2c(S(=O)(=O)c3ccc(F)cc3)cnc3ccc(Cl)cc23)CC1`, the inhibition is reported as 89%. For `O=S(=O)(c1ccccc1)c1cnc2ccc(Cl)cc2c1N1CCOCC1`, the inhibition was 18%. Work on `COc1ccc(S(=O)(=O)c2cnc3cc(Cl)ccc3c2N2CCC(C)CC2)cc1OC` yielded an inhibition of 93%. In the case of `CC1CCN(c2c(S(=O)(=O)c3ccccc3)cnc3ccc(Cl)cc23)CC1`, the inhibition is reported as 59%. In the case of `COc1ccc(S(=O)(=O)c2cnc3ccc(C)cc3c2N2CCC(C)CC2)cc1`, the inhibition is reported as 62%. `O=S(=O)(c1ccc(Cl)cc1)c1cnc2ccc(F)cc2c1N1CCOCC1` was tested, and the inhibition was 78%. `O=S(=O)(c1ccc(F)c(Cl)c1)c1cnc2ccc(F)cc2c1N1CCOCC1` was tested, and the inhibition was 58%. In the case of `O=S(=O)(c1cc(F)cc(F)c1)c1cnc2cc(F)ccc2c1N1CCOCC1`, the inhibition is reported as 47.8 to 48%. `N#Cc1cccc(S(=O)(=O)c2cnc3cc(F)ccc3c2N2CCSCC2)c1` gave an inhibition of 80.9%. In the case of `CC1CCN(c2c(S(=O)(=O)c3ccc(C#N)cc3)cnc3cc(Cl)ccc23)CC1`, the inhibition is reported as 70%. With `CC1CCN(c2c(S(=O)(=O)c3ccc(Cl)c(Cl)c3)cnc3cc(Cl)ccc23)CC1` the inhibition was 89%. Molecule `COCC1CCN(c2c(S(=O)(=O)c3cc(F)cc(F)c3)cnc3cc(F)ccc23)CC1` has an inhibition of 83%. Work on `Cc1ccc(S(=O)(=O)c2cnc3cc(F)ccc3c2N2CCC(C)CC2)cc1C` yielded an inhibition of 90%. For `COc1ccc(S(=O)(=O)c2cnc3ccc(F)cc3c2N2CCOCC2)cc1`, the inhibition was 18%. For `CC1CCN(c2c(S(=O)(=O)c3ccc(F)cc3)cnc3c(F)cccc23)CC1`, the inhibition was 26%. `N#Cc1cccc(S(=O)(=O)c2cnc3ccc(Cl)cc3c2N2CCOCC2)c1` gave an inhibition of 20%. With `CC1CCN(c2c(S(=O)(=O)c3ccc(C#N)cc3)cnc3ccc(F)cc23)CC1` the inhibition was 75%. `COc1cccc(S(=O)(=O)c2cnc3cc(F)ccc3c2N2CCOCC2)c1` gave an inhibition of 72%. `Cc1cc(C)cc(S(=O)(=O)c2cnc3ccc(Cl)cc3c2N2CCC(C)CC2)c1` was tested, and the inhibition was 49%. Work on `Cc1ccc2ncc(S(=O)(=O)c3ccc(Cl)c(Cl)c3)c(N3CCC(C)CC3)c2c1` yielded an inhibition of 82%. In the case of `CC1CCN(c2c(S(=O)(=O)c3ccc(F)c(Cl)c3)cnc3cc(Cl)ccc23)CC1`, the inhibition is reported as 94%. `COc1ccc(S(=O)(=O)c2cnc3ccc(F)cc3c2N2CCOCC2)cc1Cl` gave an inhibition of 26%. In the case of `CC1CCN(c2c(S(=O)(=O)c3ccc(F)cc3)cnc3cc(F)ccc23)CC1`, the inhibition is reported as 74.5 to 75%. In the case of `O=S(=O)(c1ccccc1)c1cnc2ccccc2c1N1CCCC1`, the inhibition is reported as 7.1%. Molecule `O=S(=O)(c1ccc(F)c(Cl)c1)c1cnc2ccc(Cl)cc2c1N1CCOCC1` has an inhibition of 39%. `COc1ccc2ncc(S(=O)(=O)c3ccc(Cl)c(Cl)c3)c(N3CCC(C)CC3)c2c1` was tested, and the inhibition was 87%. Molecule `COc1ccc2ncc(S(=O)(=O)c3cc(F)cc(F)c3)c(N3CCOCC3)c2c1` has an inhibition of 3%. With `COc1ccc(S(=O)(=O)c2cnc3ccc(Cl)cc3c2N2CCC(C)CC2)cc1OC` the inhibition was 61%. With `Cc1ccc2ncc(S(=O)(=O)c3ccc(F)c(Cl)c3)c(N3CCOCC3)c2c1` the inhibition was 73%. With `Cc1cc(C)cc(S(=O)(=O)c2cnc3ccc(Cl)cc3c2N2CCOCC2)c1` the inhibition was 14%. Work on `O=S(=O)(c1ccccc1)c1cnc2c(F)cccc2c1N1CCOCC1` yielded an inhibition of 4%. `Cc1ccc(S(=O)(=O)c2cnc3cc(Cl)ccc3c2N2CCOCC2)cc1F` showed an inhibition of 38%. `COc1cccc(S(=O)(=O)c2cnc3ccc(Cl)cc3c2N2CCC(C)CC2)c1` was tested, and the inhibition was 87%. Molecule `CC1CCN(c2c(S(=O)(=O)c3ccc(C#N)cc3)cnc3cc(F)ccc23)CC1` has an inhibition of 83%. `CC1CCN(c2c(S(=O)(=O)c3ccccc3)cnc3cc(F)ccc23)CC1` was tested, and the inhibition was 87%. `O=S(=O)(c1cc(F)cc(F)c1)c1cnc2cc(Cl)ccc2c1N1CCOCC1` was tested, and the inhibition was 67%. In the case of `Cc1ccc2ncc(S(=O)(=O)c3ccccc3)c(N3CCC(C)CC3)c2c1`, the inhibition is reported as 67%. Molecule `CC1CCN(c2c(S(=O)(=O)c3cc(F)cc(F)c3)cnc3ccc(Cl)cc23)CC1` has an inhibition of 93%. With `COc1ccc(S(=O)(=O)c2cnc3cc(F)ccc3c2N2CCC(C)CC2)cc1OC` the inhibition was 83%. In the case of `COc1ccc2ncc(S(=O)(=O)c3cc(C)cc(C)c3)c(N3CCOCC3)c2c1`, the inhibition is reported as 11%. `COc1ccc2ncc(S(=O)(=O)c3ccc(C#N)cc3)c(N3CCOCC3)c2c1` gave an inhibition of 2%. `N#Cc1ccc(S(=O)(=O)c2cnc3ccc(Cl)cc3c2N2CCOCC2)cc1` showed an inhibition of 4%. `COc1ccc2ncc(S(=O)(=O)c3cccc(F)c3)c(N3CCOCC3)c2c1` was tested, and the inhibition was -3%. Molecule `O=S(=O)(c1cccc(F)c1)c1cnc2ccc(F)cc2c1N1CCOCC1` has an inhibition of 0%. Work on `CCOC(=O)C1CCN(c2c(S(=O)(=O)c3ccccc3)cnc3ccccc23)CC1` yielded an inhibition of 33%. `COc1ccc(S(=O)(=O)c2cnc3cc(Cl)ccc3c2N2CCOCC2)cc1OC` showed an inhibition of 4%. For `Cc1ccc(S(=O)(=O)c2cnc3ccc(Cl)cc3c2N2CCOCC2)cc1Cl`, the inhibition was 53%. `COc1ccc(S(=O)(=O)c2cnc3ccc(Cl)cc3c2N2CCOCC2)cc1Cl` was tested, and the inhibition was 33%. Work on `CC1CCN(c2c(S(=O)(=O)c3cc(Cl)cc(Cl)c3)cnc3ccc(F)cc23)CC1` yielded an inhibition of 69%. With `COc1ccc2ncc(S(=O)(=O)c3ccc(OC)c(Cl)c3)c(N3CCC(C)CC3)c2c1` the inhibition was 21%. In the case of `COc1ccc(S(=O)(=O)c2cnc3ccc(F)cc3c2N2CCC(C)CC2)cc1Cl`, the inhibition is reported as 82%. `COc1ccc2ncc(S(=O)(=O)c3ccc(C)c(F)c3)c(N3CCOCC3)c2c1` showed an inhibition of 4%. For `O=S(=O)(c1ccc(Cl)c(Cl)c1)c1cnc2ccc(F)cc2c1N1CCOCC1`, the inhibition was 68%. In the case of `COc1ccc(S(=O)(=O)c2cnc3ccc(F)cc3c2N2CCC(C)CC2)cc1OC`, the inhibition is reported as 54%. `CC1CCN(c2c(S(=O)(=O)c3ccc(F)cc3)cnc3cc(Cl)ccc23)CC1` showed an inhibition of 91%. In the case of `COc1ccc(S(=O)(=O)c2cnc3cc(F)ccc3c2N2CCOCC2)cc1Cl`, the inhibition is reported as 53%. `O=S(=O)(c1cc(Cl)cc(Cl)c1)c1cnc2ccc(Cl)cc2c1N1CCOCC1` showed an inhibition of 14%. Molecule `COc1cccc(S(=O)(=O)c2cnc3ccc(OC)cc3c2N2CCC(C)CC2)c1` has an inhibition of 0%. Molecule `CC1CCN(c2c(S(=O)(=O)c3ccc(Cl)c(Cl)c3)cnc3c(F)cccc23)CC1` has an inhibition of 95%. `N#Cc1ccc(S(=O)(=O)c2cnc3c(F)cccc3c2N2CCOCC2)cc1` gave an inhibition of 6%. Molecule `Cc1ccc2ncc(S(=O)(=O)c3ccccc3)c(N3CCOCC3)c2c1` has an inhibition of 86%. `Cc1ccc(S(=O)(=O)c2cnc3ccc(F)cc3c2N2CCC(C)CC2)cc1Cl` showed an inhibition of 91%.
